Consider two molecules from ChEMBL document CHEMBL1255250, “Microbicidal properties and cytocidal selectivity of rhesus macaque theta defensins” (Antimicrob Agents Chemother, 2008).

Each structure is given as a SMILES string. Activity calls are given as the source filed them. No cut-off for these calls is given here. A value given as a limit tells only on which side of the number the result lay.

Series [1] is described as follows: Toxicity in human Erythrocyte assessed as concentration required to achieve 3% hemolysis. The format is cell-based.
Series [2] can be described thus: Toxicity in human Erythrocyte assessed as hemolysis at 100 ug/ml in presence of 10% serum. The format is cell-based. The gist of the method:
(§1)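 Erythrocytes from EDTA-anticoagulated human donor blood were washed in PBS or PiBS containing 4 mM EDTA, then resuspended without EDTA at 2% (vol/vol). Cells were incubated with peptide (0.3–100 μg/ml final) for 1 h at 37°C, with or without 10% autologous serum. Supernatant A405 was expressed relative to 1% Nonidet P-40 lysis.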

The subject of series [3] is Hs68. Kind of series: Cytotoxicity against human HS68 cells at <=100 ug/ml by MTT assay in presence of 0.4% FBS. The format is cell-based. In outline: (§2)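 HS68 fibroblasts were grown in DMEM with 10% FBS and penicillin/streptomycin at 37°C and 5% CO2. Cells were seeded at 5 × 10^3 per well for 18 h. Medium was then switched to antibiotic-free DMEM with 0.4% or 10% FBS, as each line states, and peptide was added at 0–100 μg/ml for 1 h at 37°C. Wells were refed with growth medium and read by MTT in triplicate against no-peptide wells.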

The test system of series [4] is Hs68. Kind of series: Cytotoxicity against human HS68 cells at <=100 ug/ml by MTT assay in presence of 10% FBS. The format is cell-based. The gist of the method:
as §2
For orientation: Tetrazolium assays rely on reduction of a dye to a coloured formazan, in cell work by metabolically active cells.

Series [5] deals with Staphylococcus aureus. As to the kind of experiment: Microbicidal activity against Staphylococcus aureus 502a. The format is functional. In outline:
(§3)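 Log-phase organisms (1–2 × 10^6 CFU/ml) were exposed to serially diluted peptide (0.05–10.0 μg/ml final) in 10 mM PIPES, pH 7.4, with 5 mM glucose for 2 h at 37°C. Aliquots were serially diluted 1:10 to 1:10^6 in Trypticase soy or Sabouraud broth and grown 24–48 h at 37°C. MMC was the lowest concentration giving 99.9% viability loss in at least two experiments.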

The subject of series [6] is Escherichia coli. Kind of series: Microbicidal activity against Escherichia coli ML35. The format is functional. In outline:
as §3

For series [7], the system named is Candida albicans. Kind of series: Microbicidal activity against Candida albicans 16820. The format is functional. The gist of the method: as §3
The subject of series [8] is Staphylococcus aureus. Kind of series: Microbicidal activity against Staphylococcus aureus 502a at 5 ug/ml in presence of <= 80 mM NaCl. The format is functional, organism-based. In outline: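 S. aureus in log phase was incubated with 5 μg/ml peptide in 10 mM PIPES, pH 7.4, containing increasing NaCl for 2 h at 37°C. Killing was determined by colony counting and expressed as a percentage of killing in buffer alone.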

Series [9] has as its system Candida albicans. As to the kind of experiment: Microbicidal activity against Candida albicans 16820 using PIPES buffer in presence of NaCl. The format is functional, organism-based. In outline: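 Log-phase C. albicans was incubated with peptide in 10 mM PIPES, pH 7.4, supplemented with NaCl, for 2 h at 37°C. Survivors were plated on Sabouraud dextrose agar and counted after 18–24 h at 37°C.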

The test system of series [10] is Staphylococcus aureus. As to the kind of experiment: Microbicidal activity against Staphylococcus aureus 502a using 10 mM PIPES buffer in presence of 154 mM NaCl. The format is functional, organism-based. In outline:
(§4)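 Log-phase S. aureus was exposed to increasing peptide concentrations for 2 h at 37°C. Buffer was 10 mM PIPES, Tris-HCl or sodium phosphate, pH 7.4, with or without 154 mM NaCl. Killing was read by colony counting.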

In series [11] the test system is Staphylococcus aureus. As to the kind of experiment: Microbicidal activity against Staphylococcus aureus 502a using 10 mM Tris-HCl buffer in presence of 154 mM NaCl. The format is functional, organism-based. The gist of the method:
as §4

Series [12] relates to Staphylococcus aureus. As to the kind of experiment: Microbicidal activity against Staphylococcus aureus 502a using 10 mM sodium phosphate buffer in presence of 154 mM NaCl. The format is functional, organism-based. In outline: as §4
The test system of series [13] is Staphylococcus aureus. Kind of series: Microbicidal activity against Staphylococcus aureus 502a in presence of 1.2 mM Calcium ions. The format is functional, organism-based.
The test system of series [14] is Escherichia coli. Kind of series: Microbicidal activity against Escherichia coli ML35 in presence of 1.2 mM Calcium ions. The format is functional, organism-based. In outline: (§5)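 Log-phase E. coli ML35 or C. albicans was incubated with increasing peptide concentrations in 10 mM PIPES, pH 7.4. The buffer contained 1.2 mM CaCl2 and 0.8 mM MgCl2, or no added divalent salts. Incubation was 2 h at 37°C, and survivors were counted as colonies.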

Series [15] has as its system Staphylococcus aureus. Kind of series: Microbicidal activity against Staphylococcus aureus 502a in presence of 0.8 mM Magnesium ions. The format is functional, organism-based.
The subject of series [16] is Escherichia coli. As to the kind of experiment: Microbicidal activity against Escherichia coli ML35 in presence of 0.8 mM Magnesium ions. The format is functional, organism-based. In outline:
as §5

Series [17] has as its system Candida albicans. As to the kind of experiment: Microbicidal activity against Candida albicans 16820 in presence of 0.8 mM Magnesium ions. The format is functional, organism-based. The gist of the method: as §5
Series [18] concerns Escherichia coli. As to the kind of experiment: Microbicidal activity against Escherichia coli ML35 at <=8 ug/ml in presence of 10% heat-inactivated human serum. The format is functional, organism-based. In outline:
(§6)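 Human serum was heat-inactivated at 55°C for 30 min and clarified by centrifugation. E. coli was then exposed to a dose series of peptide in 10 mM PIPES, pH 7.4, with 10% of this serum. Killing was counted as colonies and expressed relative to incubations without serum.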

In series [19] the test system is Escherichia coli. As to the kind of experiment: Microbicidal activity against Escherichia coli ML35 at 16 ug/ml in presence of 10% heat-inactivated human serum. The format is functional, organism-based. The gist of the method: as §6
The test system of series [20] is Escherichia coli. As to the kind of experiment: Microbicidal activity against Escherichia coli ML35 assessed as induction of cytoplasmic membrane permeabilization at 1 ug/ml. The format is functional, organism-based. The gist of the method: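 Log-phase E. coli ML35 (1–2 × 10^6 CFU/ml) was incubated with peptide (0–8 μg/ml final) in 10 mM PIPES, pH 7.4, containing 3 mM ONPG. ONPG hydrolysis was followed at 405 nm for 60 min. The rate was taken as the highest kinetic slope and corrected for peptide inhibition of β-galactosidase measured cell-free.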

Series [21] in a line: Inhibition of beta-galactosidase in cell-free system assessed as inhibition of o-nitrophenyl-beta-d-galactopyranoside hydrolysis.
The target in series [22] is Beta-galactosidase (Escherichia coli) (UniProt Q8VNN2). As to the kind of experiment: Inhibition of Escherichia coli ML35 Beta-galactosidase assessed as inhibition of o-nitrophenyl-beta-d-galactopyranoside hydrolysis at 4 ug/ml.
Series [23] in a line: Toxicity in human Erythrocyte assessed as hemolysis at 100 ug/ml. The format is cell-based. In outline:
as §1

The subject of series [24] is Hs68. As to the kind of experiment: Cytotoxicity against human HS68 cells at 100 ug/ml in presence of 10% FBS by MTT assay. The format is cell-based. In outline:
as §2

Series [25] relates to Hs68. Kind of series: Cytotoxicity against human HS68 cells at 50 ug/ml by MTT assay in presence of 10% FBS. The format is cell-based. The gist of the method:
as §2

Series [26] is described as follows: Selectivity index, ratio of MMC for Staphylococcus aureus 502a to hemolytic activity for human erythrocytes.
Series [27] concerns Candida albicans. As to the kind of experiment: Microbicidal activity against Candida albicans 16820 assessed as log reduction in microbial count at 10 ug/ml using PIPES buffer.

Sequence of Beta-galactosidase (Escherichia coli) (Q8VNN2 whole entry, looked up): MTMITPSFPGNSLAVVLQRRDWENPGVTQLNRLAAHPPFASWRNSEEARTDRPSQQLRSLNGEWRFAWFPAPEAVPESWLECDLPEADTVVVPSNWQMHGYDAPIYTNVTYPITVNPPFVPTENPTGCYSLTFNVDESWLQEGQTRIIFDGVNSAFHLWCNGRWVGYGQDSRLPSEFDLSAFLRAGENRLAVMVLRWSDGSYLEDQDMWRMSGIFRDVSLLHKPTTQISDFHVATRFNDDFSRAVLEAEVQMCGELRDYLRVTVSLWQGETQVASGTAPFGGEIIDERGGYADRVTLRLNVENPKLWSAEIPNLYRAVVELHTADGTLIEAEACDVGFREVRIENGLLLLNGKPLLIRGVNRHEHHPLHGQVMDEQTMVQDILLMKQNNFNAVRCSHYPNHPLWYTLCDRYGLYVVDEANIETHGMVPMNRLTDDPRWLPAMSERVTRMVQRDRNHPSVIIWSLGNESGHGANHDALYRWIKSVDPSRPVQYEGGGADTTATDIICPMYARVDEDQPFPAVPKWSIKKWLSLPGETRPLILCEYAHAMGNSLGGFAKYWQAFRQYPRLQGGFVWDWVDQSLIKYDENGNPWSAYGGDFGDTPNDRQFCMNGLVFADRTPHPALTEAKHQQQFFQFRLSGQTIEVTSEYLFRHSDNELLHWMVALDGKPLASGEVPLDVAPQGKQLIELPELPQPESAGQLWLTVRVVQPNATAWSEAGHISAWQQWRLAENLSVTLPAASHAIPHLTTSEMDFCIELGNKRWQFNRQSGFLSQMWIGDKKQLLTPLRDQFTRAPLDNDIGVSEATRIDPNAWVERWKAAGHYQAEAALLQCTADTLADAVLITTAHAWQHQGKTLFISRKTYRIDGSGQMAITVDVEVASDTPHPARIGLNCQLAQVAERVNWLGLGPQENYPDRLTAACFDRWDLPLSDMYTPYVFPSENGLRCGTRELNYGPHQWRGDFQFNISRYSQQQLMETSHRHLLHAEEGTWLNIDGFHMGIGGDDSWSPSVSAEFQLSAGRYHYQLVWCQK

As for `CC[C@H](C)[C@@H]1NC(=O)[C@@H]2CSSC[C@H](NC(=O)[C@H](CCCNC(=N)N)NC(=O)[C@@H]3CSSC[C@H](NC1=O)C(=O)N[C@@H]([C@@H](C)O)C(=O)N[C@@H](CCCNC(=N)N)C(=O)NCC(=O)N[C@@H](Cc1ccccc1)C(=O)N3)C(=O)N[C@@H](CC(C)C)C(=O)N[C@H]1CSSC[C@H](NC(=O)[C@H](C(C)C)NC(=O)CNC(=O)[C@H](CCCNC(=N)N)NC(=O)[C@H](CCCNC(=N)N)NC1=O)C(=O)N[C@@H](CCCNC(=N)N)C(=O)N2`, the Activity is 5.5 µg/mL in series [1], “Non-toxic” in series [2], “Non-toxic” in the series on Hs68 [3] and “Non-toxic” in the series on Hs68 [4].

`CC(C)C[C@H](NC(=O)[C@H](CCCNC(=N)N)NC(=O)CNC(=O)CNC(=O)[C@@H](N)CCCNC(=N)N)C(=O)N[C@H]1CSSC[C@@H](C(=O)N[C@H](C(=O)NCC(=O)N[C@@H](CCCNC(=N)N)C(N)=O)C(C)C)NC(=O)[C@H](C(C)C)NC(=O)[C@@H]2CSSC[C@H](NC(=O)[C@H](Cc3ccc(O)cc3)NC1=O)C(=O)N[C@@H](CCCNC(=N)N)C(=O)N[C@@H](CCCNC(=N)N)C(=O)N[C@@H](CCCNC(=N)N)C(=O)N[C@@H](Cc1ccccc1)C(=O)N2`: the MMC is 0.4 µg/mL with Staphylococcus aureus [5], 1 µg/mL in the series on Escherichia coli [6] and 0.8 µg/mL in the series with Candida albicans [7]. Besides, the Activity in series [1] was 0.8 µg/mL; in series [23], “Toxic”; in series [2] it was “Toxic”; in the series on Hs68 [3] it was “Toxic”; with Hs68 [24], “Toxic”; in the series on Hs68 [25], “Toxic”. The result in the series on Staphylococcus aureus [8], in the series with Candida albicans [9], in the series with Staphylococcus aureus [10], in the series with Staphylococcus aureus [11], with Staphylococcus aureus [12] and with Staphylococcus aureus [13] was Active. In addition, the outcome with Escherichia coli [14], in the series on Staphylococcus aureus [15], in the series with Escherichia coli [16], with Escherichia coli [19] and in the series on Escherichia coli [20] was Active. Besides, the result in the series with Candida albicans [17] and in the series with Escherichia coli [18] was inactive. Further, the inhibition (commonly how much of the control response was suppressed) was “Dose-dependent effect” in [21] and 36% in series [22]. Further, the “Selectivity Index” value in [26] was 2. The FC in the series with Candida albicans [27] is listed as over 3.
